Published values collected from several papers.
Compare with care: the assays were run in different laboratories.
Target: Calcium/calmodulin-dependent protein kinase kinase 1 (CAMKK1, Homo sapiens, UniProt Q8N5S9)

| SMILES | assay | setting | remaining binding |
| --- | --- | --- | --- |
| F[C@@H]1CCN(c2nccc(-c3cnn4ncccc34)n2)C1 | binding | 1 µM | 100% |
| CNC(=O)c1ccc(Nc2ncc(C(F)(F)F)c(NCc3nccnc3N(C)S(C)(=O)=O)n2)cc1 | cell-free assay, competition with immobilised ligand | 0.1 µM | 75% |
| CN(C)c1ncc(F)c(-c2cnn3ncccc23)n1 | binding | 1 µM | 90% |
| C=CC(=O)N1CCC(C(=O)NCC(=O)N2CCN(c3nc(-c4cnc(N)nc4C(F)F)nc(N4CCOCC4)n3)CC2)CC1 | binding, competition with immobilised ligand | 1 µM | 96% |
| Cc1cnn2ncc(-c3ccnc(N(C)C)n3)c2c1 | binding | 1 µM | 84% |
| COc1ncc2cc3ccccc3nc2c1C#N | cell-free assay, competition with immobilised ligand | 5 µM | 87% |
| C[C@@H]1CCN(c2nccc(-c3cnn4ncccc34)n2)C1 | binding | 1 µM | 87% |
| O=C(c1ccc(Nc2ncc(Cl)c(-c3cc4ccccc4s3)n2)cc1)N1CCC(N2CCCC2)CC1 | binding, competition with immobilised ligand | 1 µM | 91% |
| CNC(=O)[C@@H]1CC[C@@H](n2c(-c3ccc4cnccc4c3)nc3ccc(C(=O)NCc4cccc(C(N)=O)c4)cc32)C1 | binding, competition with immobilised ligand | 1 µM | 94% |
| CN(C)c1nccc(-c2cnc3ncccn23)n1 | binding | 1 µM | 100% |
| Cc1nc(C2CCN(C(=O)c3ccc(OC(F)(F)F)cc3N)CC2)c2ncc(N3CCN(C)CC3)cc2n1 | cell-free assay, competition with immobilised ligand | 1 µM | 100% |
| N[C@H]1CCN(c2nccc(-c3cnn4ncccc34)n2)C1 | binding | 1 µM | 100% |
| O=C(O)[C@@H]1[C@@H](Cn2nnc3ccccc3c2=O)CC[C@H]1C(=O)c1ccc(OCCC2CCOCC2)cc1 | cell-free assay, competition with immobilised ligand | 1 µM | 100% |
| O=C(Nc1c[nH]nc1C(=O)NC1CCNCC1)c1cc(F)cc(F)c1 | binding, competition with immobilised ligand | 1 µM | 90% |
| CNCc1ccccc1-c1csc([C@@H](C)Nc2nc(C)nc3cc(OC)c(OC)cc23)c1 | cell-free assay, competition with immobilised ligand | 1 µM | 100% |
| O=C(NCCCN1CCOCC1)c1ccc(Nc2ncc(Cl)c(-c3ccc(Cl)s3)n2)cc1 | binding, competition with immobilised ligand | 1 µM | 73% |
| CC(=O)N1CCC(c2ccc(C(=O)NC(=N)N)cc2C(F)(F)F)CC1 | cell-free assay, competition with immobilised ligand | 1 µM | 100% |
| O=C(NCCCN1CCOCC1)c1ccc(Nc2nccc(-c3cc4ccccc4s3)n2)cc1 | binding, competition with immobilised ligand | 1 µM | 80% |
| O=C(Nc1cnc(Oc2ccc(F)cc2)nc1)N1CCc2ncccc2[C@@H]1c1ccc(F)cc1 | cell-free assay, competition with immobilised ligand | 1 µM | 92% |
| CC1CCCN1c1nccc(-c2cnn3ncccc23)n1 (stereo not shown) | binding | 1 µM | 100% |
| CO[C@H]1CC[C@H](CNc2ccc(S(=O)(=O)NC(=O)c3ccc(N4CCN(CC5=C(c6ccc(Cl)cc6)CC(C)(C)CC5)CC4)cc3Oc3cnc4[nH]ccc4c3)cc2[N+](=O)[O-])CC1 | cell-free assay, competition with immobilised ligand | 1 µM | 83% |
| FC(F)(F)Oc1cccc(-c2cnc3ccc(-c4ccncc4)nn23)c1 | cell-free assay, competition with immobilised ligand | 5 µM | 43% |
